Screening results deposited in PubChem by The Scripps Research Institute Molecular Screening Center.
Shown are actives, neighbours in structure and some others; about 1.8% of the full set was active somewhere.
NPY-Y1 PAM-ag: potentiators or agonists of human neuropeptide Y receptor Y1; P25929; NPY-Y1 expressing cells, potentiator/agonist activation; activation, % at 3.6 µM; 0.37% of 220,000 active; in the data active = activation above about 33%, passing the limit was not always enough;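 also: cells stimulated with NPY at EC10 then isoproterenol at EC100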
NPY Y1 blocker: NPY-Y1 (human) receptor antagonism; inhibition, % at 3.6 µM; HEK293-CNG Y1 cells, membrane potential fluorescence; NPY at EC95, then isoproterenol; 1% of 200,000 active;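 active = inhibition above the campaign mean inhibition of all tested compounds plus 3 SD, cut at about 20% in these data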
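Test system – HEK293 Y1/CNG channel cell line · Also added – NPY agonist 25 nM, then isoproterenol 1 µM plus Ro 20-1724 25 µM · Compound dosing – one concentration, 3.6 µM, in 0.4% DMSO · Schedule – compound incubation 1 h at room temperature, readout 45 min post-stimulation · Technique – fluorescence, membrane potential probe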
NPY-Y2 PAM-ag: human NPY-Y2 potentiation or agonism, primary screen. 0.45% of 220,000 active. cells expressing NPY-Y2, potentiator/agonist read-out. AID 1359. P49146. activation, % at 3.6 µM; in the data active = activation above about 27%;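 also: cells stimulated with NPY near EC25 plus isoproterenol at EC100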
Target sequence (P49146 whole entry, looked up): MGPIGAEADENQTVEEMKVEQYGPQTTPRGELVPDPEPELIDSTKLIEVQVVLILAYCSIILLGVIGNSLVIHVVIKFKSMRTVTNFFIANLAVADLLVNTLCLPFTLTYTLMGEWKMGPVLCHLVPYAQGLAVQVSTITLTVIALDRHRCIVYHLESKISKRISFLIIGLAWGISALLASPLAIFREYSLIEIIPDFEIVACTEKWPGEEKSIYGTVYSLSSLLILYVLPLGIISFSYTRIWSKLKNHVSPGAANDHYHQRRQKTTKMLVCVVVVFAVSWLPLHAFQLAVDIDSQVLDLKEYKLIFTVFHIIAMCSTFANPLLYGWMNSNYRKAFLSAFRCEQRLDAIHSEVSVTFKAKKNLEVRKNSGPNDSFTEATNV
NPY Y2 blocker: NPY-Y2 (human) receptor antagonism. P49146. NPY-Y2 expressing cells, antagonist mode. inhibition, % at 2.7 µM. 0.99% of 140,000 active. AID 793; in the data active = inhibition above about 17%
NPY-Y1 antag ct: human NPY-Y1 antagonism in NPY-Y2 counter-screen; cell-based NPY-Y1 antagonism counterscreen; shares compounds with NPY Y2 blocker; AID 1256; inhibition, % at 3.6 µM; 19% of 710 active; in the data active = inhibition above about 20%;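 also: cells challenged with NPY then isoproterenol with cAMP sensed through a CNG channel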
NPY2 antag conf: confirmation of human neuropeptide Y receptor Y2 antagonists; shares compounds with NPY Y2 blocker; HEK293 NPY-Y2 CNG channel, membrane potential fluorescence; inhibition, % at 2.8 µM; 32% of 710 active; AID 1257;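 active = mean inhibition of triplicate wells above the hit cutoff set in the primary screen, cut at about 17% in these data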
Numbers stand for hits; i = inactive; nt = no result shown.

SMILES | NPY-Y1 PAM-ag | NPY Y1 blocker | NPY-Y2 PAM-ag | NPY Y2 blocker | NPY-Y1 antag ct | NPY2 antag conf
CC(C)c1ccc(/C=C/C(=O)N2CCc3ccccc3C2)cc1 | i | i | i | 18 | 29 | 25
C/C(=C\c1ccccc1)C(=O)N1CCN(c2cccc(C(F)(F)F)c2)CC1 | i | i | i | i | nt | nt
Cc1cccc(COCC(CC(C)C)N2CCN(C(=O)c3ccc(C(C)(C)C)cc3)CCC2=O)c1 (centres undefined) | i | i | i | 19 | i | i
O=C(CSc1nnc(-c2cccs2)o1)N1CCc2ccccc21 | i | i | i | i | nt | nt
CC(C)CC(c1nnnn1C1CCCCC1)N1CCN(c2ncccn2)CC1 (centres undefined) | i | i | i | i | nt | nt
CCN(CC)CCCNc1nc2cc(OC)c(OC)cc2c2nc(-c3cccnc3)nn12 | i | i | i | i | nt | nt
Cc1ccccc1N(CC(=O)Nc1ccccc1C(=O)NCc1ccco1)S(=O)(=O)c1ccccc1 | i | i | i | i | nt | nt
COC(=O)c1c(NC(=O)CSc2nnnn2-c2ccccc2)sc2c1CCC(C(C)(C)C)C2 (centres undefined) | i | i | i | i | nt | nt
Cn1nc(-c2ccc(OCC(=O)NCC3CCCO3)cc2)c2ccccc2c1=O (centres undefined) | i | i | i | i | nt | nt
CCOC(=O)c1ccccc1NC(=O)Cn1c(-c2nonc2N)nc2ccccc21 | i | i | i | 35.4 | 22.6 | 29.9
CCn1c(=N)n(CC(=O)C23CC4CC(CC(C4)C2)C3)c2ccccc21 | i | i | i | 27 | 21 | 32
O=c1c2ccccc2cnn1Cc1n[nH]c(=S)n1-c1ccc(Cl)cc1 | i | i | i | 28 | i | i
Cc1ccc(C(=O)/C=C\C(=O)c2ccc(C)cc2)cc1 | i | i | i | 20 | 45 | 111
O=C(Cc1ccc2c(c1)CCCC2)Nc1ccc2ccccc2c1 | i | i | i | 18 | i | i
CCC(C)n1c(SCC(=O)NCc2ccco2)nnc1-c1cccc(S(=O)(=O)N2CCOCC2)c1 (centres undefined) | i | i | i | i | nt | nt
COC(=O)c1ccc(C(C(=O)NC2CCCCC2)N(Cc2ccc(F)cc2)C(=O)Cc2cccs2)cc1 (centres undefined) | i | i | i | 19 | i | i
O=C(CSc1nc2ccccc2o1)c1ccc2c(c1)OCCO2 | i | i | i | 22 | i | 18
COc1ccccc1OCCCCN1CCN(C(c2ccccc2)c2ccccc2)CC1 | i | i | i | 20 | i | 25
Cc1nc(C(=O)Nc2cc(Cl)ccc2Cl)nn1-c1cc(OC(C)C)c(Cl)cc1Cl | i | i | i | i | nt | nt
Cc1cc(OCC(O)CN2CCN(C)CC2)ccc1C(C)C (centres undefined) | i | i | i | i | nt | nt
CN(C)Cc1ccccc1Sc1cccc2ccccc12 | i | i | i | 22 | i | 21
Cc1ccccc1-c1cccc([C@@H]2C[C@H]3CN(Cc4cccnc4)C(=O)[C@]34CCCN24)c1 | i | i | i | nt | nt | nt
Cc1cccc(-c2cc(C(=O)Nc3ccc4c(c3)OCCO4)c3ccccc3n2)c1 | i | i | i | 26 | 26 | 43
Cc1csc2c(N(C)CCO)ncnc12 | i | nt | i | nt | nt | nt
Cc1ccc(/C=C/C(=O)N2CCN(c3cccc(C(F)(F)F)c3)CC2)cc1 | i | i | i | 21.1 | 20.7 | i
SMILES | NPY-Y1 PAM-ag | NPY Y1 blocker | NPY-Y2 PAM-ag | NPY Y2 blocker | NPY-Y1 antag ct | NPY2 antag conf
OC(CNCc1ccc(F)cc1)(c1ccc(F)cc1)c1ccc(F)cc1 | i | i | i | 19.8 | i | i
Cc1ccc(CNC(=O)c2cc(C)nn2-c2ccccc2)cc1 | i | nt | i | nt | nt | nt
c1ccc(COc2ccc(OCCCCN3CCCCC3)cc2)cc1 | i | i | i | 27 | i | 39
CCOCC(=O)Nc1cc(C)on1 | i | i | i | nt | nt | nt
O=C(O)c1cc(Cl)c2ccccc2c1O | i | i | i | 20 | 21 | i
COc1ccc(-c2nnc3n2N=C(c2cccc(Br)c2)CS3)cc1OC | i | i | i | 19 | i | i
O=C(CN(Cc1ccc2c(c1)OCO2)C(=O)CSc1nc2ccccc2o1)NC1CCCCC1 | i | i | i | 17 | i | 19
CCOC(=O)CSc1nc2c(sc3ccccc32)c(=O)n1CCCN1CCOCC1 | i | i | i | 19 | 21 | i
COC(/C=C/Nc1ccc(Cl)cc1)=C(C#N)C#N | i | i | i | nt | nt | nt
O=C(C1CCN(Cc2ccc(Cl)cc2)CC1)N1CCN(C(c2ccccc2)c2ccccc2)CC1 | i | i | i | 20 | i | 32
Cc1ccc(OCCCCN(C)Cc2ccccc2)c(Br)c1 | i | i | i | 17.8 | i | 18.4
C=CCNC(=O)c1onc(CSc2ccccc2F)c1C(=O)O | i | i | i | 18 | i | i
Cc1nn(-c2ccccc2)c2sc(-c3n[nH]c(=S)o3)cc12 | i | i | i | i | nt | nt
CCOc1ccc(-n2c(-c3ccccc3)nnc2-c2ccccc2)cc1 | i | i | i | 20.6 | i | i
Cc1ccc(S(=O)(=O)C(c2ccccc2)c2c(C)noc2C)cc1 (centres undefined) | i | i | i | 17.4 | i | 56.7
Fc1cccc(CSc2ccc(-c3ccc4c(c3)OCO4)nn2)c1 | i | i | i | 19 | i | i
Cc1ccc(C(=O)COC(=O)c2ccccc2NC(=O)c2ccccc2)cc1[N+](=O)[O-] | i | i | i | i | nt | nt
Cc1nn(Cc2ccccc2Cl)c(C)c1C(=O)NCCN1C(=O)S/C(=C\c2ccccc2)C1=O | i | i | i | 22 | i | i
COc1ccc(CCN2C(=O)CS/C2=N\NC(=O)c2cccs2)cc1OC | i | i | i | nt | nt | nt
O=C(Nc1ccccc1)c1ccc(-c2ccc(Br)cc2)o1 | i | i | i | 29 | i | i
Cc1c(CCCN)c2ccccc2n1Cc1ccccc1 | i | i | i | nt | nt | nt
Cc1ccc(OCC(=O)NC(=S)Nc2cccc(NC(=O)c3ccccc3)c2)cc1 | i | i | i | 37 | i | i
FC(F)(F)c1cccc(NC(=S)Nc2cccc(NC(=S)Nc3cccc(C(F)(F)F)c3)n2)c1 | i | nt | i | nt | nt | nt
Cc1cc(C(=O)Cn2nnc(-c3ccc(Cl)cc3)n2)c(C)n1CC1CCCO1 (centres undefined) | i | i | i | 20.1 | i | i
CCOC(=O)N1CCC(NC(=O)CSCc2nc(-c3cccc(OC)c3)oc2C)CC1 | i | i | i | 23.9 | i | i
SMILES | NPY-Y1 PAM-ag | NPY Y1 blocker | NPY-Y2 PAM-ag | NPY Y2 blocker | NPY-Y1 antag ct | NPY2 antag conf
C/C(=N/NC(=O)CNC(=O)c1ccncc1)c1ccco1 | i | nt | i | nt | nt | nt
CC1CCCN(C(=O)CSc2nnc(-c3c[nH]c4ccccc34)o2)C1 (centres undefined) | i | i | i | 22.7 | i | i
CC1CN(CC(O)COc2ccc(C(=O)c3ccccc3)cc2)CC(C)O1 (centres undefined) | i | i | i | i | nt | nt
CC(C)NCC(O)COCCOc1ccc(C(C)(C)C)cc1 (centres undefined) | i | i | i | 24 | i | i
CCOC(=O)CC(NC(=O)C1c2ccccc2Oc2ccccc21)c1ccccc1Cl (centres undefined) | i | i | i | 18 | i | i
COC(=O)COc1cccc(NS(=O)(=O)c2cccc([N+](=O)[O-])c2)c1 | i | i | i | nt | nt | nt
CC1=C(C)CC(C(=O)NNC(=O)c2csc(C)c2C)C(C(=O)O)C1 (centres undefined) | i | i | i | i | nt | nt
N/C(=N\OC(=O)COc1ccccc1Cl)c1ccc(Cl)cc1 | i | i | i | 18 | i | i
